Test results published in ChEMBL document CHEMBL2086328, “¹⁸F-labeled 2-phenylquinoxaline derivatives as potential positron emission tomography probes for in vivo imaging of β-amyloid plaques” (Eur J Med Chem, 2012).
One block for each molecule: values may come before it. Activity calls are given as the source filed them. The rule behind the calls is not given here.

How the values were obtained:
Heart [1] = test: Biodistribution in ICR mouse heart at 370 kBq, iv after 2 mins by gamma counting; type: ADME, organism-based; conditions: in vivo
In short: (§1)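 Male ICR mice (five weeks, 20–22 g), tail-vein injection of 18F tracer in 0.1 mL saline with 10% EtOH. Killed by decapitation at set times, n = 5 per time point. Organs removed, weighed and gamma-counted; %ID/g wet tissue from comparison with diluted aliquots of injected dose; mean ± SD.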

Blood [2] = test: Biodistribution in ICR mouse blood at 370 kBq, iv after 2 mins by gamma counting; type: ADME, organism-based; conditions: in vivo; in short: as §1
Heart [3] = test: Biodistribution in ICR mouse heart at 370 kBq, iv after 30 mins by gamma counting; type: ADME, organism-based; conditions: in vivo, 0.5 h; in short: as §1
Lung [4] = test: Biodistribution in ICR mouse lung at 370 kBq, iv after 10 mins by gamma counting; type: ADME, organism-based; conditions: in vivo; in short: as §1
Heart [5] = test: Biodistribution in ICR mouse heart at 370 kBq, iv after 10 mins by gamma counting; type: ADME, organism-based; conditions: in vivo; in short: as §1
Stomach [6] = test: Biodistribution in ICR mouse stomach at 370 kBq, iv after 30 mins by gamma counting; type: ADME, organism-based; conditions: in vivo, 0.5 h; in short: as §1
Bone [7] = test: Biodistribution in ICR mouse bone at 370 kBq, iv after 2 mins by gamma counting; type: ADME, organism-based, Bone element; conditions: in vivo; in short: as §1
Lung [8] = test: Biodistribution in ICR mouse lung at 370 kBq, iv after 2 mins by gamma counting; type: ADME, organism-based; conditions: in vivo; in short: as §1
Intestine [9] = test: Biodistribution in ICR mouse intestine at 370 kBq, iv after 10 mins by gamma counting; type: ADME, organism-based; conditions: in vivo; in short: as §1
[10] = Lipophilicity, log D of the compound; type: physicochemical; conditions: octanol/water
In short: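 18F tracer (740 kBq) in 3 g n-octanol plus 3 g PBS (0.05 M, pH 7.4). Vortexed 3 min at room temperature, centrifuged 5 min at 3000 rpm; weighed samples from octanol and buffer layers counted.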

Brain [11] = test: Ratio of drug level in ICR mouse brain after 2 mins to ICR mouse brain after 60 mins at 370 kBq, iv; type: ADME, organism-based; conditions: in vivo
In short: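 Same intravenous study in ICR mice (370 kBq 18F tracer in saline/10% EtOH, n = 5 per time point). Ratio is brain %ID/g at 2 min divided by brain %ID/g at 60 min post-injection.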

Brain [12] = test: Biodistribution in ICR mouse brain at 370 kBq, iv after 10 mins by gamma counting; type: ADME, organism-based; conditions: in vivo; in short: as §1
Intestine [13] = test: Biodistribution in ICR mouse intestine at 370 kBq, iv after 30 mins by gamma counting; type: ADME, organism-based; conditions: in vivo, 0.5 h; in short: as §1
Intestine [14] = test: Biodistribution in ICR mouse intestine at 370 kBq, iv after 2 mins by gamma counting; type: ADME, organism-based; conditions: in vivo; in short: as §1
Kidney [15] = test: Biodistribution in ICR mouse kidney at 370 kBq, iv after 30 mins by gamma counting; type: ADME, organism-based; conditions: in vivo, 0.5 h; in short: as §1
Spleen [16] = test: Biodistribution in ICR mouse spleen at 370 kBq, iv after 60 mins by gamma counting; type: ADME, organism-based; conditions: in vivo, 1 h; in short: as §1
Liver [17] = test: Biodistribution in ICR mouse liver at 370 kBq, iv after 10 mins by gamma counting; type: ADME, organism-based; conditions: in vivo; in short: as §1
Liver [18] = test: Biodistribution in ICR mouse liver at 370 kBq, iv after 30 mins by gamma counting; type: ADME, organism-based; conditions: in vivo, 0.5 h; in short: as §1
Spleen [19] = test: Biodistribution in ICR mouse spleen at 370 kBq, iv after 10 mins by gamma counting; type: ADME, organism-based; conditions: in vivo; in short: as §1
Spleen [20] = test: Biodistribution in ICR mouse spleen at 370 kBq, iv after 30 mins by gamma counting; type: ADME, organism-based; conditions: in vivo, 0.5 h; in short: as §1
Kidney [21] = test: Biodistribution in ICR mouse kidney at 370 kBq, iv after 60 mins by gamma counting; type: ADME, organism-based; conditions: in vivo, 1 h; in short: as §1
Lung [22] = test: Biodistribution in ICR mouse lung at 370 kBq, iv after 60 mins by gamma counting; type: ADME, organism-based; conditions: in vivo, 1 h; in short: as §1
Blood [23] = test: Biodistribution in ICR mouse blood at 370 kBq, iv after 60 mins by gamma counting; type: ADME, organism-based; conditions: in vivo, 1 h; in short: as §1
Intestine [24] = test: Biodistribution in ICR mouse intestine at 370 kBq, iv after 60 mins by gamma counting; type: ADME, organism-based; conditions: in vivo, 1 h; in short: as §1
Brain [25] = test: Biodistribution in ICR mouse brain at 370 kBq, iv after 30 mins by gamma counting; type: ADME, organism-based; conditions: in vivo, 0.5 h; in short: as §1
Blood [26] = test: Biodistribution in ICR mouse blood at 370 kBq, iv after 30 mins by gamma counting; type: ADME, organism-based; conditions: in vivo, 0.5 h; in short: as §1
Bone [27] = test: Biodistribution in ICR mouse bone at 370 kBq, iv after 60 mins by gamma counting; type: ADME, organism-based, Bone element; conditions: in vivo, 1 h; in short: as §1
Stomach [28] = test: Biodistribution in ICR mouse stomach at 370 kBq, iv after 60 mins by gamma counting; type: ADME, organism-based; conditions: in vivo, 1 h; in short: as §1
Kidney [29] = test: Biodistribution in ICR mouse kidney at 370 kBq, iv after 2 mins by gamma counting; type: ADME, organism-based; conditions: in vivo; in short: as §1
Liver [30] = test: Biodistribution in ICR mouse liver at 370 kBq, iv after 2 mins by gamma counting; type: ADME, organism-based; conditions: in vivo; in short: as §1
Brain [31] = test: Biodistribution in ICR mouse brain at 370 kBq, iv after 60 mins by gamma counting; type: ADME, organism-based; conditions: in vivo, 1 h; in short: as §1
Kidney [32] = test: Biodistribution in ICR mouse kidney at 370 kBq, iv after 10 mins by gamma counting; type: ADME, organism-based; conditions: in vivo; in short: as §1
Stomach [33] = test: Biodistribution in ICR mouse stomach at 370 kBq, iv after 2 mins by gamma counting; type: ADME, organism-based; conditions: in vivo; in short: as §1
Liver [34] = test: Biodistribution in ICR mouse liver at 370 kBq, iv after 60 mins by gamma counting; type: ADME, organism-based; conditions: in vivo, 1 h; in short: as §1
Heart [35] = test: Biodistribution in ICR mouse heart at 370 kBq, iv after 60 mins by gamma counting; type: ADME, organism-based; conditions: in vivo, 1 h; in short: as §1
Stomach [36] = test: Biodistribution in ICR mouse stomach at 370 kBq, iv after 10 mins by gamma counting; type: ADME, organism-based; conditions: in vivo; in short: as §1
Bone [37] = test: Biodistribution in ICR mouse bone at 370 kBq, iv after 10 mins by gamma counting; type: ADME, organism-based, Bone element; conditions: in vivo; in short: as §1
Spleen [38] = test: Biodistribution in ICR mouse spleen at 370 kBq, iv after 2 mins by gamma counting; type: ADME, organism-based; conditions: in vivo; in short: as §1
Bone [39] = test: Biodistribution in ICR mouse bone at 370 kBq, iv after 30 mins by gamma counting; type: ADME, organism-based, Bone element; conditions: in vivo, 0.5 h; in short: as §1
Brain [40] = test: Biodistribution in ICR mouse brain at 370 kBq, iv after 2 mins by gamma counting; type: ADME, organism-based; conditions: in vivo; in short: as §1
Blood [41] = test: Biodistribution in ICR mouse blood at 370 kBq, iv after 10 mins by gamma counting; type: ADME, organism-based; conditions: in vivo; in short: as §1
Lung [42] = test: Biodistribution in ICR mouse lung at 370 kBq, iv after 30 mins by gamma counting; type: ADME, organism-based; conditions: in vivo, 0.5 h; in short: as §1
[43] = Displacement of [125I]IMPY from amyloid beta (1 to 42) after 2 hrs by gamma counting
In short: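 Competition binding against [125I]IMPY (radiochemical purity >95%) on Aβ1-42 aggregates with 1% BSA solution; inhibitor 10^-4–10^-9.5 M; 37 °C, 2 h. Free and bound separated by vacuum filtration on GF/B filters, three PBS washes (0.02 M, pH 7.4, room temperature); filters gamma-counted. Three repeats; IC50 fitted, Ki from Cheng–Prusoff.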

[44] = biological target: Amyloid-beta precursor protein (Homo sapiens) (UniProt P05067); test: Binding affinity to beta-amyloid in normal human brain at 1.85 MBq/[…] after 1 hr by thioflavin-S based autoradiography; conditions: 1.85 M, tested as the 18F-labelled form
In short: (§2)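 Paraffin human temporal-lobe sections (5 µm; AD case or control) deparaffinized through xylene and graded ethanol, then PBS (0.2 M, pH 7.4) for 30 min. Incubated with 18F tracer (1.85 MBq/200 µL), 1 h, room temperature; washed in 40% EtOH, rinsed in water; phosphor plate exposure 2 h.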

[45] = biological target: Amyloid-beta precursor protein (Homo sapiens) (UniProt P05067); test: Binding affinity to beta-amyloid in Alzheimer's disease patient brain at 1.85 MBq/[…] after 1 hr by thioflavin-S based autoradiography; conditions: 1.85 M, tested as the 18F-labelled form; in short: as §2
Mus musculus = species: Mus musculus; test: Binding affinity to beta-amyloid in APPswe/PSEN1 transgenic C57BL6 mouse model brain at 1.85 MBq/[…] after 1 hr by thioflavin-S based autoradiography; conditions: 1.85 M, tested as the 18F-labelled form
In short: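 Transgenic mouse brain sections deparaffinized, then incubated with 18F tracer (1.85 MBq/200 µL) for 1 h at room temperature. Washed in 40% EtOH, phosphor-imaged after 2 h exposure. Same sections then stained with 0.125% thioflavin-S in 10% EtOH for 3 min and imaged by fluorescence (excitation 405 nm, long-pass 505 nm).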

Sequence of Amyloid-beta precursor protein (Homo sapiens) (P05067 whole entry): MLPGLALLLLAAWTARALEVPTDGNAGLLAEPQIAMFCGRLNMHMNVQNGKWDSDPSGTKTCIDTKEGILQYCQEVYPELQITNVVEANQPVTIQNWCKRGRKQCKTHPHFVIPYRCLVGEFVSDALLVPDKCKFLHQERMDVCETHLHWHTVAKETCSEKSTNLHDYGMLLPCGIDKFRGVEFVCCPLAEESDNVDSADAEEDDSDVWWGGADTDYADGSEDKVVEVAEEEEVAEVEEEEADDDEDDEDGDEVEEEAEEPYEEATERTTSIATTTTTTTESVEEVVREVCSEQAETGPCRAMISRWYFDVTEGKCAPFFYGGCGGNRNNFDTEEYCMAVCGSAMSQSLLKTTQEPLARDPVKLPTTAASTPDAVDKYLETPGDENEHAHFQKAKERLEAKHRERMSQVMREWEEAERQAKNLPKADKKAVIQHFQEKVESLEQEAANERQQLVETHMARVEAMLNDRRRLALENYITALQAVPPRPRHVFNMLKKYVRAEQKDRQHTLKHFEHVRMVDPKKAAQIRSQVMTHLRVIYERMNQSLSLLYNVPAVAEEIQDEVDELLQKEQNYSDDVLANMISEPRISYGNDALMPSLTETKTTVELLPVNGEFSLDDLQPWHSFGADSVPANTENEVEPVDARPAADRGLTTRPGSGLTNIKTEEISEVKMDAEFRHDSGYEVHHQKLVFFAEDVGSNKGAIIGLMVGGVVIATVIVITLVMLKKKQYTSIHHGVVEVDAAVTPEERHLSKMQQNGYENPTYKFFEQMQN

Drug uptake (Heart [1]): 6.08 % ID/g | Drug uptake (Blood [2]): 4.93 % ID/g | Drug uptake (Heart [3]): 4.28 % ID/g | Drug uptake (Lung [4]): 4.36 % ID/g | Drug uptake (Heart [5]): 4.27 % ID/g | Drug uptake (Stomach [6]): 1.84 %ID | Drug uptake (Bone [7]): 2.46 % ID/g | Drug uptake (Lung [8]): 6.38 % ID/g | Drug uptake (Intestine [9]): 12.87 %ID | logD [10]: 3.14 | Ratio (Brain [11]): 2.58 | Drug uptake (Brain [12]): 5.07 % ID/g | Drug uptake (Intestine [13]): 17.15 %ID | Drug uptake (Intestine [14]): 9.63 %ID | Drug uptake (Kidney [15]): 4.25 % ID/g | Drug uptake (Spleen [16]): 3.04 % ID/g | Drug uptake (Liver [17]): 7.8 % ID/g | Drug uptake (Liver [18]): 5.37 % ID/g | Drug uptake (Spleen [19]): 3.87 % ID/g | Drug uptake (Spleen [20]): 3.35 % ID/g | Drug uptake (Kidney [21]): 3.79 % ID/g | Drug uptake (Lung [22]): 3.77 % ID/g | Drug uptake (Blood [23]): 5.24 % ID/g | Drug uptake (Intestine [24]): 18.75 %ID | Drug uptake (Brain [25]): 3.45 % ID/g | Drug uptake (Blood [26]): 5.09 % ID/g | Drug uptake (Bone [27]): 6.2 % ID/g | Drug uptake (Stomach [28]): 2.5 %ID | Drug uptake (Kidney [29]): 9.37 % ID/g | Drug uptake (Liver [30]): 9.5 % ID/g | Drug uptake (Brain [31]): 3.17 % ID/g | Drug uptake (Kidney [32]): 5.96 % ID/g | Drug uptake (Stomach [33]): 1.81 %ID | Drug uptake (Liver [34]): 5 % ID/g | Drug uptake (Heart [35]): 4.24 % ID/g | Drug uptake (Stomach [36]): 2.55 %ID | Drug uptake (Bone [37]): 2.84 % ID/g | Drug uptake (Spleen [38]): 4.71 % ID/g | Drug uptake (Bone [39]): 5.73 % ID/g | Drug uptake (Brain [40]): 8.17 % ID/g | Drug uptake (Blood [41]): 4.68 % ID/g | Drug uptake (Lung [42]): 3.78 % ID/g
Structure (SMILES): CNc1ccc2nc(-c3ccc(OCC[18F])cc3)cnc2c1

Ki [43]: 10 nM | Activity [44]: inactive | Activity [45]: Active | Activity (Mus musculus): Active
Structure (SMILES): CNc1ccc2nc(-c3ccc(OCCF)cc3)cnc2c1
